The test system of data set [1] is Rattus norvegicus. The experiment in a line: Retinotoxicity in male Wistar albino rat assessed as reduction in 10 Hz flicker ERG at 200 mg/kg, ip administered QD for 90 days by electroretinogram analysis relative to control. Format: toxicity, organism-based. More on the design: dose 200 mg/kg, route intraperitoneal. Conditions: in vivo, 2160 h.
Data set [2] concerns Rattus norvegicus. The experiment in a line: Retinotoxicity in male Wistar albino rat assessed as reduction in 10 Hz flicker ERG at 200 mg/kg, ip administered QD for 45 days by electroretinogram analysis relative to control. It is filed as toxicity, organism-based. Set-up: dose 200 mg/kg, route intraperitoneal. Conditions: in vivo, 1080 h.
Data set [3] deals with Rattus norvegicus. The experiment in a line: Retinotoxicity in female Wistar albino rat assessed as reduction in 10 Hz flicker ERG at 200 mg/kg, ip administered QD for 45 days by electroretinogram analysis relative to control. Format: toxicity, organism-based. Conditions: in vivo, 1080 h. Set-up: dose 200 mg/kg, route intraperitoneal.
Data set [4] concerns Rattus norvegicus. As to the kind of experiment: Retinotoxicity in Wistar albino rat assessed as increase cone implicit time at 200 mg/kg, ip administered QD for 45 to 90 days relative to control. It is filed as toxicity, organism-based. Set-up: dose 200 mg/kg, route intraperitoneal. Conditions: in vivo. The gist of the method:
(§1)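 Wistar albino rats, 9 weeks old at the start and of both sexes, received one i.p. injection daily for 45 or 90 days. The dose was in 0.9% saline made fresh weekly, against a saline vehicle group. After a 5–7 day washout and at least 12 h of dark adaptation, pupils were dilated (tropicamide 1%, phenylephrine 10%). ERG was then recorded from both eyes under ketamine/xylazine.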

Data set [5] has as its system Rattus norvegicus. The experiment in a line: Retinotoxicity in Wistar albino rat assessed as increase mesopic implicit time at 200 mg/kg, ip administered QD for 45 to 90 days relative to control. More on the design: dose 200 mg/kg, route intraperitoneal. Format: toxicity, organism-based. The conditions noted are these: in vivo.
Data set [6] concerns Rattus norvegicus. The experiment in a line: Retinotoxicity in female Wistar albino rat assessed as reduction in 10 Hz flicker ERG at 200 mg/kg, ip administered QD for 90 days by electroretinogram analysis relative to control. Format: toxicity, organism-based. More on the design: dose 200 mg/kg, route intraperitoneal. The conditions noted are these: in vivo, 2160 h.
The subject of data set [7] is Rattus norvegicus. The experiment in a line: Retinotoxicity in Wistar albino rat assessed as increase rod implicit time at 200 mg/kg, ip administered QD for 45 to 90 days relative to control. Set-up: dose 200 mg/kg, route intraperitoneal. The conditions noted are these: in vivo. Format: toxicity, organism-based. The gist of the method:
as §1

In data set [8] the test system is Rattus norvegicus. As to the kind of experiment: Inhibition of cocaine-induced conditioned place preference in rat assessed as time spent in the chamber at 300 mg/kg, ip administered 2.5 hrs prior to cocaine-challenge measured after 12 days for 15 mins (reference value: 7.1 +/- 0.6 mins). Format: functional. The conditions noted are these: route intraperitoneal.

Data set [9] relates to Rattus norvegicus. The experiment in a line: Toxicity in Wistar albino rat assessed as mortality at 200 mg/kg, ip measured up to 3 weeks. It is filed as organism-based. More on the design: dose 200 mg/kg, route intraperitoneal. Conditions: in vivo, 504 h. Put shortly: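 Mixed-sex Wistar albino rats, 15 per group, dosed ip once daily with drug in 0.9% saline. Monitored for mortality, moribundity, clinical signs, feed intake and body weight. Animals in distress over 24 h were euthanized. Some received food supplements or ip fluids during the first 3 weeks.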

Each structure is given as a SMILES string.

Consider `C=CC(N)CCC(=O)O` (centres undefined) [VIGABATRIN], for which the Activity entry in the data set with Rattus norvegicus [1], in the data set with Rattus norvegicus [2], with Rattus norvegicus [3], in the data set on Rattus norvegicus [4], with Rattus norvegicus [5] and with Rattus norvegicus [6] was “Toxic” in each case. The Activity result in the data set with Rattus norvegicus [7] and in the data set with Rattus norvegicus [9] was “Toxic” each time. Moreover, the Time in the data set with Rattus norvegicus [8] is 7.9 min.

Source of the values: ChEMBL document CHEMBL2203122 (J Med Chem, 2012).
